Experimental data as given in ChEMBL document CHEMBL4270616, “Asymmetrical meta-methoxylated diarylpentanoids: Rational design, synthesis and anti-cancer evaluation in-vitro” (Eur J Med Chem, 2018).

Columns and labels:
SW-620 [1] = assay: Induction of apoptosis in human SW620 cells assessed as live cells at 2.5 uM after 72 hrs by Annexin V-FITC/propidium iodide staining based flow cytometry (reference value: 97.34%); assay type: functional
SW-620 [2] = assay: Induction of apoptosis in human SW620 cells assessed as necrotic cells at 5 uM after 48 hrs by Annexin V-FITC/propidium iodide staining based flow cytometry (reference value: 0.23%); assay type: functional
HT-1080 = assay: Cytotoxicity against human HT1080 cells assessed as inhibition of cell proliferation at 20 uM after 72 hrs by MTT assay relative to control; assay type: functional; settings: HT-1080, 72 h
Procedure, shortened: (§1)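 Single-concentration screen at 20 μM with 72 h exposure in DMEM with 10% FBS, final DMSO 0.1%. Read-out was MTT (5 mg/mL, 4 h, 37°C), DMSO solubilisation and absorbance at 570 nm, expressed as percent inhibition. Lines reaching a threshold percentage went on to IC50 determination.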

SW-620 [3] = assay: Cell cycle arrest in human SW620 cells assessed as accumulation at G2/M phase at 1.25 uM after 24 hrs by propidium iodide staining based flow cytometry (reference value: 19%); assay type: functional
SW-620 [4] = assay: Induction of apoptosis in human SW620 cells assessed as early apoptotic cells at 5 uM after 72 hrs by Annexin V-FITC/propidium iodide staining based flow cytometry (reference value: 2.1%); assay type: functional
SW-620 [5] = assay: Induction of apoptosis in human SW620 cells assessed as necrotic cells at 2.5 uM after 48 hrs by Annexin V-FITC/propidium iodide staining based flow cytometry (reference value: 0.23%); assay type: functional
SW-620 [6] = assay: Induction of apoptosis in human SW620 cells after 24 to 72 hrs by Annexin V-FITC/propidium iodide staining based flow cytometry; assay type: functional, cell-based
SW-620 [7] = assay: Induction of apoptosis in human SW620 cells assessed as necrotic cells at 10 uM after 72 hrs by Annexin V-FITC/propidium iodide staining based flow cytometry (reference value: 0.27%); assay type: functional
SW-620 [8] = assay: Cell cycle arrest in human SW620 cells assessed as accumulation at G2/M phase at 2.5 uM after 24 hrs by propidium iodide staining based flow cytometry (reference value: 19%); assay type: functional
SW-620 [9] = assay: Induction of apoptosis in human SW620 cells assessed as early apoptotic cells at 10 uM after 72 hrs by Annexin V-FITC/propidium iodide staining based flow cytometry (reference value: 2.1%); assay type: functional
SW-620 [10] = assay: Cytotoxicity against human SW620 cells assessed as inhibition of cell proliferation at 20 uM after 72 hrs by MTT assay relative to control; assay type: functional; settings: SW-620, 72 h; procedure, shortened: as §1
SW-620 [11] = assay: Induction of apoptosis in human SW620 cells assessed as live cells at 2.5 uM after 48 hrs by Annexin V-FITC/propidium iodide staining based flow cytometry (reference value: 96.26%); assay type: functional
SW-620 [12] = assay: Induction of apoptosis in human SW620 cells assessed as early apoptotic cells at 10 uM after 24 hrs by Annexin V-FITC/propidium iodide staining based flow cytometry (reference value: 2.35%); assay type: functional
[13] = Cytotoxicity against human EJ28 cells assessed as inhibition of cell proliferation at 20 uM after 72 hrs by MTT assay relative to control; assay type: functional; settings: EJ-28, 72 h; procedure, shortened: as §1
NHDF = assay: Cytotoxicity against NHDF after 72 hrs by MTT assay; assay type: cell-based; settings: Homo sapiens
Procedure, shortened: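 NHDF grown in DMEM with 5% FBS at 37°C, 5% CO2. Seeded at 1500-5000 cells/well, 24 h, then compound added in DMSO-containing medium (final DMSO 0.1%) for 72 h. MTT (5 mg/mL in medium) added for 4 h at 37°C, formazan dissolved in DMSO, absorbance read at 570 nm.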

SW-620 [14] = assay: Induction of apoptosis in human SW620 cells assessed as late apoptotic cells at 2.5 uM after 72 hrs by Annexin V-FITC/propidium iodide staining based flow cytometry (reference value: 0.29%); assay type: functional
SW-620 [15] = assay: Induction of apoptosis in human SW620 cells assessed as necrotic cells at 2.5 uM after 72 hrs by Annexin V-FITC/propidium iodide staining based flow cytometry (reference value: 0.27%); assay type: functional
SW-620 [16] = assay: Anticlonogenic activity against human SW620 cells assessed as colony formation at 1.25 uM after 10 days by crystal violet staining based imaging analysis (reference value: 100%); assay type: functional
Procedure, shortened: (§2)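 SW620 cells seeded at 1000 cells/well in DMEM, left overnight at 37°C, 5% CO2, then exposed to compound for ten days with drug-containing medium renewed every three days. Cells were PBS-washed, fixed in 4% paraformaldehyde for 15 min, stained with 0.5% (w/v) crystal violet for 10 min, air-dried, photographed, and colonies quantified by image analysis.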

A549 = assay: Cytotoxicity against human A549 cells after 72 hrs by MTT assay; assay type: functional, cell-based; settings: A549, 72 h
Procedure, shortened: (§3)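 Tumour lines kept in DMEM with 10% FBS and 1% penicillin/streptomycin at 37°C, 5% CO2. Seeded at 1500-5000 cells/well by doubling time and size, 24 h, then compound in DMSO-containing medium (final DMSO 0.1%) for 72 h. MTT (5 mg/mL) 4 h at 37°C, DMSO solubilisation, absorbance at 570 nm.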

SW-620 [17] = assay: Induction of apoptosis in human SW620 cells assessed as late apoptotic cells at 2.5 uM after 24 hrs by Annexin V-FITC/propidium iodide staining based flow cytometry (reference value: 0.43%); assay type: functional
SW-620 [18] = assay: Induction of apoptosis in human SW620 cells assessed as live cells at 5 uM after 72 hrs by Annexin V-FITC/propidium iodide staining based flow cytometry (reference value: 97.34%); assay type: functional
SW-620 [19] = assay: Induction of apoptosis in human SW620 cells assessed as early apoptotic cells at 2.5 uM after 24 hrs by Annexin V-FITC/propidium iodide staining based flow cytometry (reference value: 2.35%); assay type: functional
SW-620 [20] = assay: Anticlonogenic activity against human SW620 cells assessed as colony formation at 0.625 uM after 10 days by crystal violet staining based imaging analysis (reference value: 100%); assay type: functional; procedure, shortened: as §2
MCF7 [21] = assay: Cytotoxicity against human MCF7 cells after 72 hrs by MTT assay; assay type: functional, cell-based; settings: MCF7, 72 h; procedure, shortened: as §3
[22] = Cytotoxicity against human EJ28 cells after 72 hrs by MTT assay; assay type: functional, cell-based; settings: EJ-28, 72 h; procedure, shortened: as §3
SW-620 [23] = assay: Induction of apoptosis in human SW620 cells assessed as necrotic cells at 5 uM after 24 hrs by Annexin V-FITC/propidium iodide staining based flow cytometry (reference value: 0.15%); assay type: functional
MCF7 [24] = assay: Cytotoxicity against human MCF7 cells assessed as inhibition of cell proliferation at 20 uM after 72 hrs by MTT assay relative to control; assay type: functional; settings: MCF7, 72 h; procedure, shortened: as §1
SW-620 [25] = assay: Induction of apoptosis in human SW620 cells assessed as late apoptotic cells at 5 uM after 24 hrs by Annexin V-FITC/propidium iodide staining based flow cytometry (reference value: 0.43%); assay type: functional
SW-620 [26] = assay: Induction of apoptosis in human SW620 cells assessed as live cells at 5 uM after 24 hrs by Annexin V-FITC/propidium iodide staining based flow cytometry (reference value: 97.03%); assay type: functional

| SMILES | Activity (SW-620 [1]) [%] | Activity (SW-620 [2]) [%] | inhibition at 20 µM (HT-1080) [%] | Activity (SW-620 [3]) [%] | Activity (SW-620 [4]) [%] | Activity (SW-620 [5]) [%] | Activity (SW-620 [6]) | Activity (SW-620 [7]) [%] | Activity (SW-620 [8]) [%] | Activity (SW-620 [9]) [%] | inhibition at 20 µM (SW-620 [10]) [%] | Activity (SW-620 [11]) [%] | Activity (SW-620 [12]) [%] | inhibition at 20 µM [13] [%] | IC50 (NHDF) [nM] | Activity (SW-620 [14]) [%] | Activity (SW-620 [15]) [%] | Activity (SW-620 [16]) [%] | IC50 (A549) [nM] | Activity (SW-620 [17]) [%] | other results |
| --- | --- | --- | --- | --- | --- | --- | --- | --- | --- | --- | --- | --- | --- | --- | --- | --- | --- | --- | --- | --- | --- |
| COc1ccc(/C=C2\CCC/C(=C\c3cccc(O)c3)C2=O)cc1OC | 63.72 | 2.86 | > 50 | 24 | 10.2 | 0.44 | Dose-dependent effect | 0.22 | 49 | 2.49 | > 50 | 91.27 | 42.12 | > 50 | 6800 | 4.57 | 0.78 | 0.8 | 4300 | 0.64 | Activity (SW-620 [18]): 6.2%; Activity (SW-620 [19]): 5.46%; Activity (SW-620 [20]): 93.4%; IC50 (MCF7 [21]): 2900 nM; IC50 [22]: 1800 nM; Activity (SW-620 [23]): 0.35%; inhibition at 20 µM (MCF7 [24]): > 50%; Activity (SW-620 [25]): 2.26%; Activity (SW-620 [26]): 73.65% |
| COc1ccc(/C=C2\CCC/C(=C\c3cc(OC)c(OC)c(OC)c3)C2=O)cc1OC | 66.34 | 1.55 | > 50 | 20 | 3.48 | 0.55 | Dose-dependent effect | 0.24 | 50 | 2.85 | > 50 | 79.03 | 40.33 | > 50 | 5800 | 17.24 | 1.36 | 0.5 | 2900 | 1 | Activity (SW-620 [18]): 3.13%; Activity (SW-620 [19]): 12.47%; Activity (SW-620 [20]): 84.6%; IC50 (MCF7 [21]): 1600 nM; IC50 [22]: 1700 nM; Activity (SW-620 [23]): 0.36%; inhibition at 20 µM (MCF7 [24]): > 50%; Activity (SW-620 [25]): 0.35%; Activity (SW-620 [26]): 55.03% |
